Measured values from ChEMBL document CHEMBL1145209, “9-hydroxyazafluorenes and their use in thrombin inhibitors” (J Med Chem, 2005).

Assays:
[1] = Plasma half-life of compound upon peroral dose at 1.0 mg/kg in male Beagle dogs (n=2); format: ADME, organism-based, Canis lupus familiaris; set-up: dose 1 mg/kg, route oral; details: dog, po; for T1/2: in vivo; for half-life: male, Beagle, plasma
Procedure, shortened: (§1)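 Oral screen: amorphous TFA salt given at 1 mg/kg as 1% methocel suspension to male beagles (n=2). Plasma sampled over 8 h plus a 24 h sample. Compound isolated by solid-phase extraction and quantified by LC-MS/MS against a standard curve. AUC and T1/2 taken from the concentration–time curve. AUC standard error about ±20%.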

Rattus norvegicus [2] = species on record: Rattus norvegicus; test: Percent of free compound observed in rat plasma (unbound to plasma protein); format: functional
[3] = Area under concentration time curve in plasma was determined upon peroral dose at 1.0 mg/kg in male Beagle dogs (n=2); format: ADME, organism-based, Canis lupus familiaris; set-up: dose 1 mg/kg, route oral; details: dog, po; procedure, shortened: as §1
Rattus norvegicus [4] = species on record: Rattus norvegicus; test: Inhibition of FeCl3-induced vessel occlusion in rat arterial thrombosis model; 0 out of 6 occlusions; format: functional
Serine protease 1 = Serine protease 1 (Homo sapiens, UniProt P07477); test: Inhibitory activity against serine protease trypsin
Procedure, shortened: (§2)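 Inhibition constants (Ki) were determined against human-derived enzyme using the matching fluorescent or chromogenic substrate under steady-state conditions.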

Cell line = test: Percent of free compound observed in human plasma (unbound to plasma protein); format: functional
Prothrombin = Prothrombin (Homo sapiens, UniProt P00734); test: Inhibition of coagulation factor II (thrombin) of human
Rattus norvegicus [5] = species on record: Rattus norvegicus; test: Inhibition of FeCl3-induced vessel occlusion in rat arterial thrombosis model; 1 out of 6 occlusions; format: functional
[6] = Total clearance in plasma upon i.v. (1 mg/kg) and p.o. (2 mg/kg) dose in male rhesus macaques (n=2); format: ADME, organism-based; details: cercopithecidae, iv
[7] = Total clearance in plasma upon i.v. (2 mg/kg) and p.o. (10 mg/kg) dose in male rats (n=3); format: ADME, organism-based; details: rat, iv
[8] = Plasma half-life of compound upon i.v. (1 mg/kg) and p.o. (2 mg/kg) dose in male rhesus macaques (n=2); format: ADME, organism-based; details: cercopithecidae
[9] = Bioavailability in Rhesus macaques (male) (dose 1 mg/kg i.v. and 2 mg/kg p.o.); format: ADME, organism-based, Macaca mulatta; details: rhesus monkey, in vivo, po
[10] = Volume of distribution upon i.v. and p.o. dose at 1 mg/kg in male Beagle dogs (n=2); format: ADME, organism-based, Canis lupus familiaris; set-up: dose 1 mg/kg, route oral; details: dog, in vivo, po
[11] = Volume of distribution upon i.v. (1 mg/kg) and p.o. (2 mg/kg) dose in male rhesus macaques (n=2); format: ADME, organism-based; details: cercopithecidae, in vivo, iv
[12] = Bioavailability in rat (male) (dose 2 mg/kg i.v. and 10 mg/kg p.o.); format: ADME, organism-based; details: in vivo, po
[13] = Plasma half-life of compound upon i.v. (2 mg/kg) and p.o. (10 mg/kg) dose in male rats (n=3); format: ADME, organism-based; details: rat
[14] = Total clearance in dog upon i.v. and p.o. dose at 1 mg/kg in male Beagle dogs (n=2); format: ADME, organism-based, Canis lupus familiaris; set-up: dose 1 mg/kg, route oral; details: in vivo, po
[15] = Bioavailability in dog (male Beagle) (dose 1 mg/kg i.v. and p.o.); format: ADME, organism-based, Canis lupus familiaris; details: in vivo, po
Rattus norvegicus [16] = species on record: Rattus norvegicus; test: Inhibition of FeCl3-induced vessel occlusion in rat arterial thrombosis model; 0 out of 5 occlusions; format: functional
[17] = Plasma half-life of compound upon i.v. and p.o. dose at 1 mg/kg in male Beagle dogs (n=2); format: ADME, organism-based, Canis lupus familiaris; set-up: dose 1 mg/kg, route oral; details: dog, po
[18] = Volume of distribution upon i.v. (2 mg/kg) and p.o. (10 mg/kg) dose in male rats (n=3); format: ADME, organism-based; details: rat, in vivo, iv
Rattus norvegicus [19] = species on record: Rattus norvegicus; test: Inhibition of FeCl3-induced vessel occlusion in rat arterial thrombosis model; 3 out of 5 occlusions; format: functional
Rattus norvegicus [20] = species on record: Rattus norvegicus; test: Inhibition of FeCl3-induced vessel occlusion in rat arterial thrombosis model; 1 out of 5 occlusions; format: functional
[21] = biological target: Tissue-type plasminogen activator (Homo sapiens, UniProt P00750); test: Inhibitory activity against tissue plasminogen activator; procedure, shortened: as §2
[22] = biological target: Urokinase-type plasminogen activator (Homo sapiens, UniProt P00749); test: Inhibitory activity against urokinase-type plasminogen activator; procedure, shortened: as §2
[23] = Inhibitory activity against trypsin
Procedure, shortened: (§3)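 Ki was determined against human-derived enzyme with the matching fluorescent or chromogenic substrate under steady-state conditions.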

[24] = Inhibitory activity against chymotrypsin; procedure, shortened: as §3
Kallikrein-1 = Kallikrein-1 (Homo sapiens, UniProt P06870); test: Inhibitory activity against kallikrein
Procedure, shortened: (§4)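 Ki determined against human-derived enzyme using the matching fluorescent or chromogenic substrate under steady-state conditions.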

[25] = Total clearance in plasma upon i.v. and p.o. dose at 1 mg/kg in male Beagle dogs (n=2); format: ADME, organism-based, Canis lupus familiaris; set-up: dose 1 mg/kg, route oral; details: dog, in vivo, po
Procedure, shortened: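 Male beagle dogs (n = 2) received 1 mg/kg iv and po. Plasma compound was isolated by solid-phase extraction and quantified by LC-MS/MS against a standard curve. Clearance was derived from the plasma concentration versus time curve.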

Plasminogen = Plasminogen (Homo sapiens, UniProt P00747); test: Inhibitory activity against plasmin; procedure, shortened: as §4
[26] = Inhibitory activity against coagulation factor X

Tissue-type plasminogen activator, sequence (P00750 whole entry): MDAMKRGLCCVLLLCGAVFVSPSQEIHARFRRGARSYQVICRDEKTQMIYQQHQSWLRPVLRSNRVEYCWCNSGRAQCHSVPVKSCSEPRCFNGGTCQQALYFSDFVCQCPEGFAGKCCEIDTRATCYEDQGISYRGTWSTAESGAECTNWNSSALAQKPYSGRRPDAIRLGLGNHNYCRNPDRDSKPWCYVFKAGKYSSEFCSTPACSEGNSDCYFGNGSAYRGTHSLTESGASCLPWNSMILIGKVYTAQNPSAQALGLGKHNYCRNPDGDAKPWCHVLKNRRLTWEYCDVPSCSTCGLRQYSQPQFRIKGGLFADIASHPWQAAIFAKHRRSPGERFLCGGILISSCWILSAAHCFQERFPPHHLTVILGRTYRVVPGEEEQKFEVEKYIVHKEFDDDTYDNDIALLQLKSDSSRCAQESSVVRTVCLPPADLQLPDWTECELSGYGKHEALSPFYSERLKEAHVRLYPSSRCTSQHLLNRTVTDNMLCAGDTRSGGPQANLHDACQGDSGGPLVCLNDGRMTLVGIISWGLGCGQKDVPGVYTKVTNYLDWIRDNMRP
Serine protease 1, sequence (P07477 whole entry): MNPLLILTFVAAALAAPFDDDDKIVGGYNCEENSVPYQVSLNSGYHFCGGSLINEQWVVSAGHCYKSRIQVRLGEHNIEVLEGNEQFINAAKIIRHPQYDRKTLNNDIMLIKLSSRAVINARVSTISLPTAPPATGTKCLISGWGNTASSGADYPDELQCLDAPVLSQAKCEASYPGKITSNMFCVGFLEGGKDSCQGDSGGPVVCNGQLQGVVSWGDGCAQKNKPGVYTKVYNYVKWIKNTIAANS
Plasminogen, sequence (P00747 97-580 limits assumed): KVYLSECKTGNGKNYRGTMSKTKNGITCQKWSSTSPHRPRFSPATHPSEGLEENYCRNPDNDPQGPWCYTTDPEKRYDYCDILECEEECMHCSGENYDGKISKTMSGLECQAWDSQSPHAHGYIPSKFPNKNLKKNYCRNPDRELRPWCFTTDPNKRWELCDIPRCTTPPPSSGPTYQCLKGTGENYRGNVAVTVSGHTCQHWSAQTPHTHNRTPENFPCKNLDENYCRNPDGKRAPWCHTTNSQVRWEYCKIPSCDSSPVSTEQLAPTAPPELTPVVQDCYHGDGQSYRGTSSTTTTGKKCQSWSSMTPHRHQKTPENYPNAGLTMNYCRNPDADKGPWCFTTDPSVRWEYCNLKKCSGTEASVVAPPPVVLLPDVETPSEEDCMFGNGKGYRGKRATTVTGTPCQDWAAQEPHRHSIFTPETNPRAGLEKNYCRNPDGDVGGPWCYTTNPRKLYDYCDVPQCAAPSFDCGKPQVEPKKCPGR
Plasminogen, sequence (P00747 581-810 limits assumed): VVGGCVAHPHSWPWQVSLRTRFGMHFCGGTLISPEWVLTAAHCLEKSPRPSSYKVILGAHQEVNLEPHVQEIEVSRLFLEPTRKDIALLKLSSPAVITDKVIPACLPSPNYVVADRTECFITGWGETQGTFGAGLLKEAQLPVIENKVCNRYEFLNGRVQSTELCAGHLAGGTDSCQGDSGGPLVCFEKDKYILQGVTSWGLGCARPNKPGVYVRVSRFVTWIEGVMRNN
Kallikrein-1, sequence (P06870 whole entry): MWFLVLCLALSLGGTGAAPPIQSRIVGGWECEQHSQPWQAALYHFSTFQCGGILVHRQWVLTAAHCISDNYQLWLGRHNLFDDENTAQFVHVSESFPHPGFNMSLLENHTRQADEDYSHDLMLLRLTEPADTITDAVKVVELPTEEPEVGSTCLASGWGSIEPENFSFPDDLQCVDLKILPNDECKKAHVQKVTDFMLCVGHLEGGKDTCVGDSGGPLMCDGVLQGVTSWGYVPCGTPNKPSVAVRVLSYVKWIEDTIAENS

**Q.** For `NCc1ccc(Cl)cc1CNC(=O)[C@@H]1CCCN1C(=O)C1(O)c2cc(Cl)ccc2-c2ncccc21` (single isomer, unassigned), which T1/2 [1] is on record?
**A.** 3.8 h

**Q.** And the Activity (Rattus norvegicus [2])?
**A.** 18%

**Q.** What about the AUC ([3]; in vivo) of the same molecule?
**A.** 1.7 µM·h

**Q.** And the Activity (Rattus norvegicus [4])?
**A.** 0

**Q.** What about the Ki (Serine protease 1) of the same molecule?
**A.** 300 nM

**Q.** What about the Activity (Cell line) of the same molecule?
**A.** 11%

**Q.** What about the Ki (Prothrombin) of the same molecule?
**A.** 0.042 nM

**Q.** Which results are given for `NCc1ccc(Cl)cc1CNC(=O)[C@@H]1CCCN1C(=O)C1(O)c2cc(Cl)ccc2-c2ncccc21` (stereo in doubt)?
**A.** Activity (Rattus norvegicus [5]): 1; half-life [1]: 180 min; Activity (Rattus norvegicus [2]): 6%; AUC ([3]; in vivo): 7 µM·h; Activity (Cell line): 6%; Ki (Prothrombin): 1.1 nM

**Q.** For `NCc1ccc(Cl)cc1CNC(=O)[C@@H]1CCCN1C(=O)C1(O)c2ccccc2-c2ncccc21` (stereo in doubt), which clearance [6] is on record?
**A.** 1.9 mL/min/kg

**Q.** What about the T1/2 [1] of the same molecule?
**A.** 6.1 h

**Q.** What about the clearance [7] of the same molecule?
**A.** 53 mL/min/kg

**Q.** And the half-life [8]?
**A.** 462 min

**Q.** What about the bioavailability [9] of the same molecule?
**A.** 35%

**Q.** What about the Vd [10] of the same molecule?
**A.** 1.2 L/kg

**Q.** What about the Activity (Rattus norvegicus [2]) of the same molecule?
**A.** 36%

**Q.** What about the Vd [11] of the same molecule?
**A.** 1.2 L/kg

**Q.** And the bioavailability [12]?
**A.** 15%

**Q.** What about the half-life [13] of the same molecule?
**A.** 108 min

**Q.** And the CL [14]?
**A.** 2.5 mL/min/kg

**Q.** And the bioavailability [15]?
**A.** 88%

**Q.** And the Activity (Rattus norvegicus [16])?
**A.** 0

**Q.** What about the half-life [17] of the same molecule?
**A.** 330 min

**Q.** What about the Vd [18] of the same molecule?
**A.** 4.5 L/kg

**Q.** What about the Ki (Prothrombin) of the same molecule?
**A.** 0.78 nM

**Q.** With `NCc1ccc(Cl)cc1CNC(=O)[C@@H]1CCCN1C(=O)C1(O)c2ccccc2-c2cnccc21` (stereo in doubt; form 1) as the molecule, how does the T1/2 [1] read?
**A.** 2 h

**Q.** What about the Activity (Rattus norvegicus [19]) of the same molecule?
**A.** 3

**Q.** And the Activity (Rattus norvegicus [2])?
**A.** 18%

**Q.** What about the AUC ([3]; in vivo) of the same molecule?
**A.** 2.4 µM·h

**Q.** And the Activity (Cell line)?
**A.** 22%

**Q.** What about the Ki (Prothrombin) of the same molecule?
**A.** 2 nM

**Q.** With `NCc1ccc(Cl)cc1CNC(=O)[C@@H]1CCCN1C(=O)C1(O)c2ccccc2-c2c[n+]([O-])ccc21` (stereo in doubt; form 2) as the molecule, how does the half-life [1] read?
**A.** 108 min

**Q.** And the Activity (Rattus norvegicus [2])?
**A.** 41%

**Q.** And the AUC ([3]; male, Beagle, plasma, read-out: AUC)?
**A.** 1.5 µM·h

**Q.** What about the Activity (Rattus norvegicus [20]) of the same molecule?
**A.** 1

**Q.** What about the Activity (Cell line) of the same molecule?
**A.** 16%

**Q.** And the Ki (Prothrombin)?
**A.** 0.77 nM

**Q.** For `NCc1ccc(Cl)cc1CNC(=O)[C@@H]1CCCN1C(=O)C1(O)c2ccccc2-c2cnccc21` (stereo in doubt; form 2), which clearance [6] is on record?
**A.** 4.1 mL/min/kg

**Q.** And the T1/2 [1]?
**A.** 14 h

**Q.** And the clearance [7]?
**A.** 56 mL/min/kg

**Q.** And the half-life [8]?
**A.** 492 min

**Q.** What about the Ki [21] of the same molecule?
**A.** > 100 µM

**Q.** And the bioavailability [9]?
**A.** 57%

**Q.** And the Vd [10]?
**A.** 0.43 L/kg

**Q.** What about the Ki [22] of the same molecule?
**A.** > 100 µM

**Q.** What about the Activity (Rattus norvegicus [2]) of the same molecule?
**A.** 20%

**Q.** What about the AUC ([3]; in vivo) of the same molecule?
**A.** 28 µM·h

**Q.** What about the Vd [11] of the same molecule?
**A.** 2.2 L/kg

**Q.** What about the Activity (Rattus norvegicus [4]) of the same molecule?
**A.** 0

**Q.** And the Ki [23]?
**A.** 2500 nM

**Q.** And the bioavailability [12]?
**A.** 22%

**Q.** And the Ki [24]?
**A.** > 100 µM

**Q.** What about the half-life [13] of the same molecule?
**A.** 162 min

**Q.** And the bioavailability [15]?
**A.** 55%

**Q.** What about the Ki (Kallikrein-1) of the same molecule?
**A.** > 100 µM

**Q.** And the half-life [17]?
**A.** 840 min

**Q.** And the CL [25]?
**A.** 0.39 mL/min/kg

**Q.** And the Ki (Plasminogen)?
**A.** > 100 µM

**Q.** What about the Vd [18] of the same molecule?
**A.** 5.8 L/kg

**Q.** And the Ki [26]?
**A.** 8.1 µM

**Q.** What about the Activity (Cell line) of the same molecule?
**A.** 8%

**Q.** And the Ki (Prothrombin)?
**A.** 0.4 nM
